# Assay results from ChEMBL document CHEMBL2146467, “Generation and exploration of new classes of antitubercular agents: The optimization of oxazolines, oxazoles, thiazolines, thiazoles to imidazo[1,2-a]pyridines and isomeric 5,6-fused scaffolds” (Bioorg Med Chem, 2012).
# Experiments:
# [1] = system: Mycobacterium tuberculosis; experiment: Antimycobacterial activity against Mycobacterium tuberculosis H37Rv ATCC 27294 culture in GAST media after 7 days by microplate alamar blue assay; assay type: functional; settings: H37Rv ATCC 27294, 168 h
# Procedure, shortened: (§1)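 Replicating Mtb H37Rv. The MIC is the concentration that inhibits growth of 90% of organisms. Media by line: GAS is glycerol-alanine-salts. GAST is iron-deficient glycerol-alanine-salts with Tween 80. 7H12 is 7H9 broth base with BSA, casein hydrolysate, catalase and palmitic acid. Values are reported in μM.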
# [2] = system: Mycobacterium tuberculosis; experiment: Antimycobacterial activity against Mycobacterium tuberculosis H37Rv ATCC 27294 culture in GAS media after 7 days by microplate alamar blue assay; assay type: functional; settings: H37Rv ATCC 27294, 168 h; procedure, shortened: as §1
# [3] = Chemical stability in simulated gastric fluid assessed as compound remaining at 50 uM after 15 mins by LC/MS analysis; assay type: physicochemical; settings: read-out: Stability
# [4] = Metabolic stability in Sprague-Dawley rat liver microsomes assessed as compound remaining at 20 uM after 15 mins by LC/MS analysis; assay type: ADME, Microsome; settings: read-out: Stability
# [5] = system: Mycobacterium tuberculosis; experiment: Antimycobacterial activity against Mycobacterium tuberculosis H37Rv ATCC 27294 culture in 7H12 media after 7 days by microplate alamar blue assay; assay type: functional; settings: H37Rv ATCC 27294, 168 h; procedure, shortened: as §1
# Vero = experiment: Cytotoxicity against african green monkey Vero cells after 72 hrs by CellTiter assay; assay type: cell-based; settings: Chlorocebus sabaeus
Compound,MIC90 [1] [µM],MIC90 [2] [µM],"remaining at 0.25 h, 50 µM [3] [%]","remaining at 0.25 h, 20 µM [4] [%]",MIC90 [5] [µM],IC50 (Vero) [µM]
CCOC(=O)c1c(-c2ccccc2)nc2ccc(Cl)cn12,> 128,63.1,–,–,–,–
CCOC(=O)c1c(-c2ccccc2)nc2ccccn12,68.2,86.5,–,–,–,–
O=C(OCc1ccccc1)[C@@H]1COC(c2ccc(F)c([N+](=O)[O-])c2)=N1,–,–,0.6,11.3,–,–
O=C(OCc1ccccc1)[C@@H]1COC(c2ccccc2OCc2ccccc2)=N1,–,–,0.8,5.2,–,–
O=C(OCc1ccccc1)c1coc(-c2ccccc2OCc2ccccc2)n1,–,–,2.9,3.5,–,–
COc1ccc(-c2nc(C(=O)OCc3ccccc3)co2)cc1,–,–,2.1,11.8,–,–
O=C(OCc1ccccc1)c1coc(-c2ccc(F)c([N+](=O)[O-])c2)n1,–,–,0.9,10.9,–,–
O=C(OCc1ccccc1)c1coc(-c2ccccc2Cl)n1,–,–,1.1,7.9,–,–
CCOC(=O)c1c(C)nc2cc(C)ccn12,64.1,65.1,–,–,–,–
CCOC(=O)c1c(-c2ccccc2)nc2cc(C)ccn12,71.3,55.1,–,–,–,–
CCOC(=O)c1c(C)nc2cc(C)cc(C)n12,> 72.9,> 79.5,–,–,–,–
CCOC(=O)c1nc(-c2ccccc2)sc1C(C)=O,124,63,–,–,–,–
COc1ccccc1CNC(=O)c1c(C)nc2cc(C)ccn12,–,–,100,41.6,–,–
COc1cccc(CNC(=O)c2c(C)nc3cc(C)ccn23)c1,–,–,100,94,–,–
COc1ccc(CNC(=O)c2c(C)nc3cc(C)ccn23)cc1,–,–,100,33.6,–,–
Cc1ccn2c(C(=O)NCc3ccc(Cl)cc3)c(C)nc2c1,–,–,94.3,80.7,–,–
O=C(NCc1ccccc1)c1coc(-c2ccccc2)n1,59,> 65,–,–,> 40,–
O=C(OCc1ccccc1)[C@@H]1CSC(c2ccccc2)=N1,3.5,12.9,–,–,11.6,> 128
O=C(OCc1ccccc1)c1cc(-c2ccccc2)[nH]n1,> 64,3.5,–,–,> 38,> 128
COc1ccc(-c2ccc(C(=O)OCc3ccccc3)cn2)cc1,–,1.9,–,–,9.5,–
Cc1nc2ncccn2c1C(=O)OCc1ccccc1,–,2.3,–,–,4.7,> 50
Cc1cc2nc(C)c(C(=O)OCc3ccccc3)n2c(C)n1,–,1.1,–,–,5.3,> 50
COc1ccc(C2=N[C@H](C(=O)NCc3ccc(OC)c(OC)c3)CO2)cc1,> 128,> 128,–,–,–,–
O=C(NC1CCCCC1)[C@@H]1COC(c2ccc(OC(F)(F)F)cc2)=N1,> 64,60,–,–,–,–
CCCCCCNC(=O)[C@@H]1COC(c2ccc(OC(F)(F)F)cc2)=N1,> 64,31,–,–,–,–
COc1ccc(CNC(=O)c2coc(-c3ccccc3)n2)cc1OC,> 128,81,–,–,–,–
O=C(NC1CCCCC1)c1coc(-c2ccccc2)n1,30,14,–,–,–,–

Compound,MIC90 [1] [µM],MIC90 [2] [µM],"remaining at 0.25 h, 50 µM [3] [%]","remaining at 0.25 h, 20 µM [4] [%]",MIC90 [5] [µM],IC50 (Vero) [µM]
CCCCCCNC(=O)c1coc(-c2ccccc2)n1,18,22,–,–,–,–
COc1ccc(CNC(=O)[C@@H]2CSC(c3ccccc3)=N2)cc1OC,> 128,80,–,–,–,–
O=C(NC1CCCCC1)[C@@H]1CSC(c2ccccc2)=N1,56,46,–,–,–,–
CCCCCCNC(=O)[C@@H]1CSC(c2ccccc2)=N1,58,23,–,–,–,–
COc1ccc(CNC(=O)c2csc(-c3ccccc3)n2)cc1OC,64,58,–,–,–,–
O=C(NC1CCCCC1)c1csc(-c2ccccc2)n1,15,15,3.3,3.3,–,–
CCCCCCNC(=O)c1csc(-c2ccccc2)n1,60,14,0.1,18.9,–,–
CCc1ccccc1COC(=O)c1c(C)nc2cc(C)ccn12,–,–,100,37,–,–
Cc1ccn2c(C(=O)NCc3ccccc3Cl)c(C)nc2c1,–,–,97.2,58.9,–,–
CC(C)(C)OC(=O)c1coc(-c2ccccc2)n1,> 64,> 64,–,42,–,–
CCC(=O)c1ccccc1OC(=O)c1coc(-c2ccccc2)n1,–,–,1.8,8.7,–,–
Cc1cccc(OC(=O)c2coc(-c3ccccc3)n2)c1C,–,–,2,4.9,–,–
O=C(Oc1cccc2c1CCCC2)c1coc(-c2ccccc2)n1,–,–,1.8,14.5,–,–
Cc1cc(C)c(OC(=O)c2coc(-c3ccccc3)n2)c(C)c1,–,–,1.4,22,–,–
O=C(Oc1c(Cl)cc(Cl)cc1Cl)c1coc(-c2ccccc2)n1,–,–,1.3,15.5,–,–
O=C(Oc1ccccc1N1CCOCC1)c1coc(-c2ccccc2)n1,–,–,0.7,5.4,–,–
O=C(Oc1ccccc1N1CCCC1)c1coc(-c2ccccc2)n1,–,–,0.1,11.2,–,–
CCC(C)c1ccccc1OC(=O)c1coc(-c2ccccc2)n1 (stereo unspecified),–,–,0.2,8.3,–,–
O=C(Oc1ccc(Cl)cc1Cl)c1coc(-c2ccccc2)n1,–,–,0.8,17.3,–,–
Cc1ccccc1OC(=O)c1coc(-c2ccccc2)n1,–,–,1.5,13.4,–,–
CCCc1ccccc1OC(=O)c1coc(-c2ccccc2)n1,–,–,0.9,5.4,–,–
CC(C)(C)c1cccc(C(C)(C)C)c1OC(=O)c1coc(-c2ccccc2)n1,–,–,1.3,5.3,–,–
Cc1ccc(Cl)c(OC(=O)c2coc(-c3ccccc3)n2)c1,–,–,0.9,14,–,–
CC(C)(C)c1ccccc1OC(=O)c1coc(-c2ccccc2)n1,–,–,0.7,6.9,–,–
CCc1ccccc1OC(=O)c1coc(-c2ccccc2)n1,–,–,2.1,8.5,–,–
O=C(Oc1ccccc1C(F)(F)F)c1coc(-c2ccccc2)n1,–,–,1.2,10.7,–,–
Cc1ccc(COC(=O)c2coc(-c3ccccc3)n2)c(C)c1,–,–,1.4,16.9,–,–

Compound,MIC90 [1] [µM],MIC90 [2] [µM],"remaining at 0.25 h, 50 µM [3] [%]","remaining at 0.25 h, 20 µM [4] [%]",MIC90 [5] [µM],IC50 (Vero) [µM]
C[C@H](OC(=O)c1coc(-c2ccccc2)n1)c1ccccc1,–,–,5,5,–,–
Cc1cc(C)c(COC(=O)c2coc(-c3ccccc3)n2)c(C)c1,–,–,5.6,18.1,–,–
Cc1ccccc1COC(=O)c1coc(-c2ccccc2)n1,–,–,3.1,10.9,–,–
O=C(OCc1ccccc1C(F)(F)F)c1coc(-c2ccccc2)n1,–,–,0.8,7.8,–,–
CCc1ccccc1COC(=O)c1coc(-c2ccccc2)n1,–,–,3.2,3.2,–,–
CCCCCCCCOC(=O)c1coc(-c2ccccc2)n1,–,–,1.1,13.1,–,–
O=C(OCC1CC1)c1coc(-c2ccccc2)n1,–,–,1.5,3.3,–,–
O=C(OC1CCCCC1)c1coc(-c2ccccc2)n1,–,–,0.5,12.1,–,–
O=C(Oc1cccc(C(F)(F)F)c1)c1coc(-c2ccccc2)n1,–,–,5.5,13,–,–
O=C(Oc1ccccc1)c1coc(-c2ccccc2)n1,–,–,0.2,0.2,–,–
CCOC(=O)c1c(C(F)(F)F)nc2ccccn12,> 128,> 128,–,–,–,–
CCOC(=O)c1cnc2cc(C)c(N)cn12,> 128,> 128,–,–,–,–
CCOC(=O)c1c(C)nc2c(C3CCCN3C)cccn12 (stereo unspecified),> 64,> 64,–,–,–,–
CCOC(=O)c1c(C)nc2ccc(Cl)cn12,> 101,93.5,–,–,–,–
CCOC(=O)c1coc(-c2ccccc2)n1,7.5,19.5,–,–,–,–
CCOC(=O)c1nc(-c2ccccc2)oc1C(F)(F)F,> 128,> 128,–,–,–,–
CCOC(=O)c1nc(-c2ccccc2)oc1C,124,> 128,–,–,–,–
CCOC(=O)c1csc(-c2ccc(C)cc2)n1,79,61,–,–,–,–
CCOC(=O)c1csc(-c2cccc(C(F)(F)F)c2)n1,61,59,–,–,–,–
CCOC(=O)c1csc(-c2cccc(Cl)c2Cl)n1,39,41,–,–,–,–
CCOC(=O)c1n[nH]c(-c2cccc(C)c2)c1N,> 128,> 128,–,–,–,–
CCOC(=O)c1nn(Cc2ccccc2)cc1N,> 128,126,–,–,–,–
CCOC(=O)c1cc(-c2ccc([N+](=O)[O-])cc2)[nH]n1,> 128,> 128,–,–,–,–
CCOC(=O)c1c(-c2ccccc2)nc2ccc(C)cn12,41,55.1,–,–,–,–
CO[C@H]1/C=C/O[C@@]2(C)Oc3c(C)c(O)c4c(O)c(c(/C=N/N5CCN(C)CC5)c(O)c4c3C2=O)NC(=O)/C(C)=C\C=C\[C@H](C)[C@H](O)[C@@H](C)[C@@H](O)[C@@H](C)[C@H](OC(C)=O)[C@@H]1C [RIFAMPIN],0.2,0.09,–,–,0.04,–
